A selection: hits, their analogues and other compounds. The true share with any hit is near 2.6%.
SENP1 FRET inh: SENP1 (human) catalytic domain inhibition. AID 624204. recombinant SENP1 catalytic domain, CyPet-SUMO1-YPet FRET cleavage. inhibition, % at 10 µM. Q9P0U3. 360,000 compounds, 0.21% hits;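 active = inhibition at least 30% at 10 µM, raw YFP signal under a set limit, fluorescence ratio 0.5 to 1.5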;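 note: 0% = enzyme with DMSO and 100% = no enzyme wells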
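Assay system – human recombinant His6-tagged SENP1 catalytic domain enzyme · Input – SENP1 enzyme, 20 pM final · Buffer or medium – Tris pH 8 buffer plus EDTA, NaCl, BME, BSA, NP40, catalase · Schedule – 50 min reaction at room temperature · Technique – FRET read of cyan and yellow fluorescence · Control set – no-enzyme wells low, DMSO-plus-enzyme wells high control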
SENP8 block-1: inhibitors of human SENP8 protease | Q96LD8 | inhibition, % at 10 µM | 330,000 compounds, 1.2% hits | purified SENP8, Z-RLRGG-aminoluciferin cleavage, luminescence; in the data active = inhibition above about 50%
Target sequence (Q96LD8 whole entry, looked up): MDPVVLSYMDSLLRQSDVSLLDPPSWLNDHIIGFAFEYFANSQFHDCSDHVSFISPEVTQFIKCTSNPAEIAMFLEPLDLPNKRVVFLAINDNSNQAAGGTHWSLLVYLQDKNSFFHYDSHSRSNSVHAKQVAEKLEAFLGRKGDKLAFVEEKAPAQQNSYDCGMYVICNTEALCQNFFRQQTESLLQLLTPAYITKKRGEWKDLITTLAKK
SENP7 block: inhibitors of human SENP7 protease. Q9BQF6. 330,000 compounds, 1.5% hits. recombinant SENP7, Z-RLRGG-aminoluciferin luminescence, 40 min. inhibition, % at 5 µM. AID 434973;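 active = inhibition above about 50% at the single test dose, limit read from the data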;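 note: plate controls were DMSO with enzyme for no effect and no enzyme buffer wells for full effect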
SENP8 block-2: SENP8 (human) protease inhibition; inhibition, % at 20 µM; recombinant SENP8, Nedd8 substrate fluorescence; Q96LD8; AID 602440; 360,000 compounds, 0.64% hits; in the data active = inhibition mostly above about 40%, no sharp cut-off; inactive = mostly below about 27%
SENP6 inh: blocks the human protease SENP6; Q9GZR1; 330,000 compounds, 1.8% hits; inhibition, % at 10 µM; Recombinant SENP6 catalytic domain, aminoluciferin luminescence;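 active = inhibition above about 50% at the single tested dose, limit read from the data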;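 note: plate controls were DMSO wells with enzyme for no effect and DMSO wells lacking enzyme for full effect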
Platelet DG rel: modulates dense granule release in human platelets. human platelet-rich plasma, SFLLRN dense granule ATP release, luminescence. inhibition, %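 (compounds screened at 7.5 µM in platelet-rich plasma)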. 300,000 compounds, 0.22% hits. AID 1663;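 active = mean replicate score, as percent of positive control, at or above 50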
SENP8 confirm: human SENP8 inhibition, confirmed; shares compounds with SENP7 block; Recombinant SENP8, Z-RLRGG-aminoluciferin luminescence, 60 min; inhibition, % at 12.5 µM; 6,200 compounds, 40% hits;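 active = mean inhibition across replicates above about 50%, limit read from the data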
SENP6 confirm: human SENP6 inhibition, confirmed; shares compounds with SENP7 block; recombinant SENP6, Z-RLRGG-aminoluciferin luminescence; inhibition, % at 12.5 µM; 6,200 compounds, 58% hits; AID 488915
SENP7 conf: confirmation of human SENP7 protease inhibitors; shares compounds with SENP7 block; recombinant SENP7, Z-RLRGG-aminoluciferin luminescence, 40 min; inhibition, % at 12.5 µM; 6,200 compounds, 69% hits; AID 488917
Casp3 SENP sel: selectivity test for SENP inhibitors: human caspase-3 inhibition; 6,200 compounds, 60% hits; shares compounds with SENP7 block; inhibition, % at 12.5 µM; purified caspase-3, Z-DEVD-aminoluciferin luminescence, 60 min;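 active = mean inhibition above about 50%, limit read from the data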;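 note: plate controls were enzyme with DMSO for no effect and wells without caspase-3 for full effect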
Target sequence (P42574 28-227 limits assumed): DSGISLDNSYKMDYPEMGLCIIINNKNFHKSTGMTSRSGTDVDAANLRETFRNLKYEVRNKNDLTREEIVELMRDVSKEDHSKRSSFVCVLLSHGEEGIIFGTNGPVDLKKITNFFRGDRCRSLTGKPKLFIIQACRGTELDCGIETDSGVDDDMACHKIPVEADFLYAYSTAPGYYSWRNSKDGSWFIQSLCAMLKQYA
Luc interf: counter-screen for SENP inhibitors: luminescence interference; inhibition, % at 12.5 µM; 6,200 compounds, 39% hits; shares compounds with SENP7 block; Pre-incubated SENP8/Z-RLRGG-aminoluciferin, luciferase luminescence interference; AID 488919;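 active = mean inhibition above about 50% when retested at one dose, limit read from the data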;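 note: plate controls were DMSO wells with completed reaction for no effect and substrate without enzyme for full effect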
* marks the source's active call; other numbers are inactive results; i = inactive; . = not tested or not shown.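 Rule for the calls, unless noted: active = mean inhibition above about 50% in the one-dose retest (limit read from the data); inactive = the rest.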

SMILES	SENP1 FRET inh	SENP8 block-1	SENP7 block	SENP8 block-2	SENP6 inh	Platelet DG rel	SENP8 confirm	SENP6 confirm	SENP7 conf	Casp3 SENP sel	Luc interf
CCN(CC(=O)NCc1cccs1)C(=O)c1ccc(NS(=O)(=O)c2ccc(C(C)=O)cc2)cc1	0	-3	-10	8	-18	5	.	.	.	.	.
C=CCNC(=O)c1cc(Cl)ccn1	-1	3	89*	9	5	-5	-7	0	-7	-4	-5
COc1cccc(C(=O)O/N=C(\N)c2ccc([N+](=O)[O-])cc2)c1	1	-13	38	14	18	-2	.	.	.	.	.
Nc1ccccc1C(=O)/C=C/c1ccc2c(c1)OCO2	-3	66*	94*	-7	84*	18	90*	81*	93*	55*	73*
Cc1cc(C)cc(C(=O)NCCC(=O)NCc2cc(=O)n(C)c(=O)n2C)c1	1	-2	-5	14	3	20	.	.	.	.	.
O=C(Oc1ccc2ccccc2c1)c1ccccc1	0	71*	-3	5	83*	-2	74*	86*	95*	66*	70*
CNC(C)C#Cc1ccc2c(=O)c3cc(C)c(C)cc3oc2c1 (stereo unspecified)	-7	67*	-4	-316	93*	0	33	23	47	30	71*
C/C(=N\NC(=O)c1ccc(-c2ccccc2)cc1)C1C(=O)c2ccccc2C1=O	4	8	1	28	3	-4	.	.	.	.	.
COc1ccc2sc3ccccc3c(=O)c2c1	-23	74*	81*	i	88*	6	46	47	78*	53*	28
CCOc1ccc(-c2c(C)n([O-])c3c([n+]2=O)CCCCC3)cc1	2	-4	-10	10	-5	8	.	.	.	.	.
OCCCCCNc1ncnc2ccccc12	-14	-4	9	-138	-9	-6	.	.	.	.	.
Cc1ccc(C(=O)Nc2sc3c(c2C(=O)O)CCCC3)o1	-1	91*	75*	-466	89*	-15	95*	94*	101*	96*	92*
Cc1cc(-c2csc(Nc3ccccn3)n2)ccc1F	1	59*	67*	12	75*	7	50	76*	92*	37	40
O=C(/C=C\Nc1ccc2c(c1)OCO2)c1cccs1	-24	94*	-4	-2	-14	31	-7	100*	104*	98*	35
Cc1ccc(-c2nnc(-c3ccccc3Br)o2)cc1	1	86*	83*	13	90*	-4	7	88*	98*	74*	76*
FC(F)(F)c1ccc(/C=N/n2c(C3CCCCC3)n[nH]c2=S)cc1	-1	3	2	10	-11	-6	.	.	.	.	.
O/N=C/c1ccc2ccccc2c1	-1	0	10	4	18	4	.	.	.	.	.
Cc1ccccc1OCCC(=O)OCC(=O)Nc1c(F)cccc1F	4	-12	-3	5	-7	-4	.	.	.	.	.
Cc1ccc(C(=O)N2CC(C)OC(C)C2)cc1S(=O)(=O)N1CCCCC1 (stereo unspecified)	0	9	-8	6	-1	.	.	.	.	.	.

From PubChem
